This passage reports yeast fitness results from the RNAGym collection of RNA variant scans (doi:10.1126/science.aae0568).

Variants at the floor of the assay were thinned out.

First the molecules themselves.
B1: tRNA (parent)
chain: GUUCCGUUGGCGUAAUGGUAACGCGUCUCCCUCCUAAGGAGAAGACUGCGGGUUCGAGUCCCGUACGGAACG

This data set covers variants of B1. Briefly: yeast fitness relative to wild type (ratio to wild type); higher = fitter; tRNA-Arg(CCU), competitive growth, 37 C, YPD. Summed up:
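Variants of the tRNA-Arg(CCU) gene were chemically synthesised with a 3% per-site mutation rate across 69 sites and placed at the native genomic locus in Saccharomyces cerevisiae. Six parallel replicates of the pooled strains were competed in YPD at 37°C for 24 hours, and gene amplicons from the start and end populations were read by 100-nucleotide paired-end sequencing. Darwinian fitness relative to wild type was derived from changes in genotype frequencies. Genotypes required ≥ 100 starting reads, and estimates < 0.5 were set to 0.5.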
Regarding U3A C27U A36G, the yeast fitness was found to be 0.594.
For the variant U3A C24G C31U C62U A65C, the yeast fitness is no more than 0.5.
The same measure for U3A C27A A42G C46G: no more than 0.5; for U3A C4A U16A A36C G48A G67A: no more than 0.5.
As to U3A C11G C31G C62A, the yeast fitness is no more than 0.5.
The same measure for U3A A45U A69U: 0.788.
On to U3A C27G C31U C33U A42C C49U, for which the yeast fitness was no more than 0.5.
As to U3A A45C, the yeast fitness is 0.88.
Regarding U3A A45G, the yeast fitness stood at 1.
As to U3A C11G A14C C24G, the yeast fitness worked out at 0.653.
On to U3A C31A C34A A37C G68C, for which the yeast fitness was no more than 0.5.
Take U3A C11A C33U C60U A65U: the yeast fitness was no more than 0.5.
The same measure for U3A C11G C22A C33G: no more than 0.5; for U3A C29G G38A C62G: no more than 0.5; for U3A C5A C29A G68A: no more than 0.5.
With U3A C4U G10C C33G G52C, the yeast fitness was no more than 0.5.
With U3A C11U U13C C31A, the yeast fitness was no more than 0.5.
As for U3A C11U A20C U32A C62U G63A, the yeast fitness is no more than 0.5.
The same measure for U3A C11G A14C C24G C31A: no more than 0.5; for U3A C5U C22G U53G: no more than 0.5.
The same measure for U3A C22G C29U G63C C66U: no more than 0.5.
The same measure for U3A C27G C62U A65U: no more than 0.5.
Consider U3A C4A U16G G58C, for which the yeast fitness was no more than 0.5.
The value for U3A C29G was 0.575; that for U3A C24U A45C was 0.688.
As for U3A C4U U7A C24U A42U G58A C62U G63A, the yeast fitness is no more than 0.5.
The same measure for U3A C24U G39A: no more than 0.5; for U3A C24U A40U G50C A70U: no more than 0.5.
Turning to U3A C30G U64A A69C, the yeast fitness was no more than 0.5.
The same measure for U3A C5G C29G A36C C49U U53G: no more than 0.5; for U3A C11U A69U: 0.627.
On to U3A C4A A20C C29A, for which the yeast fitness is no more than 0.5.
With U3A C5A C33G C34U, the yeast fitness is 0.634.
Take U3A A43C C46A G48C: the yeast fitness is 0.57.
As to U3A C4U G44C, the yeast fitness was determined as 0.638.
The same measure for U3A C4U C29G: no more than 0.5; for U3A C31G A43U C60G A65C G67C: 0.664; for U3A C29U C31A A40C: 0.631.
The value for U3A C27U G41C U64C A70C was 0.896.
The value for U3A C11G A14C C62U G63A was no more than 0.5; that for U3A C5A A65U was no more than 0.5.
Consider U3A C4U U7A C24U, for which the yeast fitness is no more than 0.5.
The same measure for U3A C5A G67A: 0.548; for U3A C4U C11U G48C: 0.532; for U3A C11G G17C C24G C46A: no more than 0.5.
As to U3A C4A A20C C29A C66U, the yeast fitness is no more than 0.5.
Turning to U3A C27U C55A, the yeast fitness is 0.535.
The value for U3A C4U G25C G48A was no more than 0.5; that for U3A C5A C30G G38C C60G was no more than 0.5; that for U3A C24G C29U A36G was 0.639.
For the variant U3A C4G C60G G67A, the yeast fitness was no more than 0.5.
Regarding U3A C11G G23C, the yeast fitness turned out to be 0.501.
The same measure for U3A C30G A57C G58C: no more than 0.5; for U3A C4U U7A C24U U35C C49U C61G: no more than 0.5; for U3A A45G G67C: 0.628.
For U3A C4U U13A A36U C66U, the yeast fitness stood at 0.641.
U3A C29G G52A C66G: the yeast fitness is no more than 0.5.
As to U3A C24G C29U A36G A43U, the yeast fitness is no more than 0.5.
The same measure for U3A C5G A21U C22U U32A C49G: 0.599; for U3A C5G C55U G67C: 0.599.
The same measure for U3A C30U G50C: no more than 0.5; for U3A A45U C46G G52A G68C: no more than 0.5.
The same measure for U3A C5U U28A G58A: 0.5.
Take U3A C4U U7A C24U C46G A65G: the yeast fitness was no more than 0.5.
The same measure for U3A C4G G9A C11G U53A C66U: no more than 0.5; for U3A C22U: 0.738; for U3A C4A U16A C30G U53C C66A: no more than 0.5.
The value for U3A C5U G18C U54A G56A A70G was no more than 0.5; that for U3A C5U A21G A43C was 0.526; that for U3A C4A U8C C31U A37U G48C C66U was no more than 0.5.
On to U3A C22G C29G C46U A70U, for which the yeast fitness was no more than 0.5.
The value for U3A C27U A36G A70U was 0.729; that for U3A C31U was 1.02; that for U3A C4A U19C C27U C46A C62G A69U was no more than 0.5.
The value for U3A A43G was 0.919; that for U3A C24A C27U G56C C66U was no more than 0.5; that for U3A C29G A57G was no more than 0.5.
In the case of U3A C31G C66U, the yeast fitness worked out at 0.641.
As to U3A C29U U59G C66U, the yeast fitness was no more than 0.5.
For the variant U3A C5U C31G C62G A69U, the yeast fitness is 0.554.
In the case of U3A C22A C33A A36U U53A U54A, the yeast fitness is no more than 0.5.
The value for U3A C5U A42C A43U G56C C66U was no more than 0.5.
The value for U3A C11U C29A A42G A57C was no more than 0.5; that for U3A C4U C11A U53A A65U was no more than 0.5.
